The values that follow come from ChEMBL document CHEMBL2010703, “Synthesis and structure-activity relationship studies of 3-biaryl-8-oxabicyclo[3.2.1]octane-2-carboxylic acid methyl esters” (Bioorg Med Chem, 2012).

Where only a bound is given, the exact number is not on record here.

For the first assay, the species on record is Homo sapiens. In words: Selectivity ratio of IC50 for human DAT to IC50 for human SERT.
With `COC(=O)[C@@H]1C2CCC(C[C@@H]1c1cc3ccccc3[nH]1)O2` (mixture of isomers), the Ratio IC50 stood at 0.2. For the compound `COC(=O)[C@@H]1C2CCC(C[C@@H]1c1ccc(-c3cccn3C)cc1)O2` (mixture of isomers), the Ratio IC50 is more than 2. In the case of `COC(=O)[C@@H]1C2CCC(C[C@@H]1c1ccc(-c3ccco3)cc1)O2` (mixture of isomers), the Ratio IC50 was 2. For `COC(=O)[C@@H]1C2CCC(C[C@H]1c1ccc(-c3cccn3C)cc1)O2` (mixture of isomers), the Ratio IC50 is more than 2.5.

Turning to `COC(=O)[C@@H]1C2CCC(C[C@H]1c1ccc(-c3ccco3)cc1)O2` (mixture of isomers), the Ratio IC50 amounted to 4. On the same count and under the same terms, next, `COC(=O)[C@@H]1C2CCC(C[C@H]1c1ccc(-c3cccs3)cc1)O2` (mixture of isomers): 10; `COC(=O)[C@@H]1C2CCC(C[C@H]1c1ccc(-c3nccs3)cc1)O2` (mixture of isomers): more than 7. Still for that read-out and setting: the value for `COC(=O)[C@@H]1C2CCC(C[C@H]1c1cccs1)O2` (mixture of isomers) was 1; that for `COC(=O)[C@H]1C2CCC(C[C@@H]1c1cc3ccccc3[nH]1)O2` (mixture of isomers) was 0.4; that for `COC(=O)[C@H]1C2CCC(C[C@@H]1c1cccs1)O2` (mixture of isomers) was 1. Same read-out and setting: the value for `COC(=O)[C@H]1C2CCC(C[C@H]1c1cc3ccccc3[nH]1)O2` (mixture of isomers) was less than 0.3; that for `COC(=O)[C@H]1C2CCC(C[C@H]1c1cc3ccccc3o1)O2` (mixture of isomers) was less than 0.04; that for `COC(=O)[C@H]1C2CCC(C[C@H]1c1ccc(-c3ccccc3)o1)O2` (mixture of isomers) was less than 2. As to `COC(=O)[C@H]1C2CCC(C[C@H]1c1cccc(-c3nccs3)c1)O2` (mixture of isomers), the Ratio IC50 is 1.

`COC(=O)C1=C(c2cc3ccccc3o2)CC2CCC1O2` (racemic): the Ratio IC50 was less than 0.1.

For `COC(=O)C1=C(c2cc3ccccc3s2)CC2CCC1O2` (racemic), the Ratio IC50 was less than 0.004.

In the case of `COC(=O)C1=C(c2ccc(-c3ccccc3)n2C)CC2CCC1O2` (racemic), the Ratio IC50 came to 1. For the compound `COC(=O)C1=C(c2ccc(-c3ccccc3)o2)C[C@@H]2CC[C@H]1O2` (racemic), the Ratio IC50 was 1. On the same count and under the same terms, the value for `COC(=O)C1=C(c2ccc(-c3ccccc3)s2)CC2CCC1O2` (racemic) was 1; that for `COC(=O)C1=C(c2cccc(-c3cccn3C)c2)CC2CCC1O2` (racemic) was more than 14; that for `COC(=O)C1=C(c2ccco2)C[C@@H]2CC[C@H]1O2` (racemic) was 1. Regarding `COC(=O)C1=C(c2cccs2)C[C@@H]2CC[C@H]1O2` (racemic), the Ratio IC50 was 1. Still for that read-out and setting: next, `O=C1C2=C(CC3CCC2O3)c2cc3ccccc3n21` (racemic): 1.

For a further assay, the species on record is Macaca mulatta. In words: Binding affinity to rhesus monkey DAT. In short, it runs like this: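 Monkey striatal tissue; each compound tested 2–5 times. Competition binding used a fixed radioligand concentration against a range of test-drug concentrations.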
In turn, `COC(=O)[C@H]1[C@@H](c2ccc(F)cc2)C[C@@H]2CC[C@H]1N2C` yielded an Activity of 12.9 nM.

For a further assay, the target named is Sodium-dependent dopamine transporter (Homo sapiens) (UniProt Q01959). In words: Displacement of [3H]WIN 35,428 from human dopamine active transporter. An outline of the steps: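 A fixed radioligand concentration was run against a range of test-drug concentrations, and IC50 was read. Racemic compounds. Values are means of two or more independent experiments, each in triplicate.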
Sequence of Sodium-dependent dopamine transporter (Homo sapiens) (Q01959 whole entry): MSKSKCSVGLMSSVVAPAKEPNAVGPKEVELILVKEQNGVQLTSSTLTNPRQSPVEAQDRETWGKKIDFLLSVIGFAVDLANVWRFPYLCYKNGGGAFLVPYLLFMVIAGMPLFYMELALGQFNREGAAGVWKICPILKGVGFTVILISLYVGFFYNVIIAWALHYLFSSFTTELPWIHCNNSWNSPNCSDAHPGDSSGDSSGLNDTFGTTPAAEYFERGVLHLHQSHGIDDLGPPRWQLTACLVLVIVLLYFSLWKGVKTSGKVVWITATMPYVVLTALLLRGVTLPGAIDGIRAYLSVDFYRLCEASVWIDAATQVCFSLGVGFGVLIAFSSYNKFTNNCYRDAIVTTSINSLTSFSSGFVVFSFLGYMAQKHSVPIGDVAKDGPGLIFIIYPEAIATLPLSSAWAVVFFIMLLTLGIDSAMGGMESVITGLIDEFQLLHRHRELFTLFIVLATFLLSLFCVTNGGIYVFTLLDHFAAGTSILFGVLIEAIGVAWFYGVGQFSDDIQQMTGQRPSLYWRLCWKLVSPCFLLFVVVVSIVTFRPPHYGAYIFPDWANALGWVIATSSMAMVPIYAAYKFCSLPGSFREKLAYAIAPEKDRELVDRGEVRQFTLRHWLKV
In general terms: Loss of bound radioactivity is the signal in a displacement assay; it reports binding, not function.
`COC(=O)[C@@H]1C2CCC(C[C@@H]1c1cc3ccccc3[nH]1)O2` (mixture of isomers): the inhibition result was “Dose-dependent effect”. On to `COC(=O)[C@@H]1C2CCC(C[C@@H]1c1ccc(-c3cccn3C)cc1)O2` (mixture of isomers), for which the inhibition entry was “Dose-dependent effect”. Take `COC(=O)[C@@H]1C2CCC(C[C@@H]1c1ccc(-c3ccco3)cc1)O2` (mixture of isomers): the inhibition entry is “Dose-dependent effect”. Still for that read-out and setting: next, `COC(=O)[C@@H]1C2CCC(C[C@H]1c1cc3ccccc3s1)O2` (mixture of isomers): “Dose-dependent effect”; `COC(=O)[C@@H]1C2CCC(C[C@H]1c1ccc(-c3cccn3C)cc1)O2` (mixture of isomers): “Dose-dependent effect”; `COC(=O)[C@@H]1C2CCC(C[C@H]1c1ccc(-c3ccco3)cc1)O2` (mixture of isomers): “Dose-dependent effect”. Still for that read-out and setting: next, `COC(=O)[C@@H]1C2CCC(C[C@H]1c1ccc(-c3cccs3)cc1)O2` (mixture of isomers): “Dose-dependent effect”. For the compound `COC(=O)[C@@H]1C2CCC(C[C@H]1c1ccc(-c3nccs3)cc1)O2` (mixture of isomers), the inhibition result was “Dose-dependent effect”.

Turning to `COC(=O)[C@@H]1C2CCC(C[C@H]1c1cccs1)O2` (mixture of isomers), the inhibition result was “Dose-dependent effect”.

Regarding `COC(=O)[C@H]1C2CCC(C[C@@H]1c1cc3ccccc3[nH]1)O2` (mixture of isomers), the inhibition result is “Dose-dependent effect”. On to `COC(=O)[C@H]1C2CCC(C[C@@H]1c1cc3ccccc3s1)O2` (mixture of isomers), for which the inhibition result is “Dose-dependent effect”. Still for that read-out and setting: next, `COC(=O)[C@H]1C2CCC(C[C@@H]1c1cccs1)O2` (mixture of isomers): “Dose-dependent effect”; `COC(=O)[C@H]1C2CCC(C[C@H]1c1cc3ccccc3[nH]1)O2` (mixture of isomers): “Dose-dependent effect”; `COC(=O)[C@H]1C2CCC(C[C@H]1c1cc3ccccc3o1)O2` (mixture of isomers): “Dose-dependent effect”. On the same count and under the same terms, the value for `COC(=O)[C@H]1C2CCC(C[C@H]1c1ccc(-c3ccccc3)o1)O2` (mixture of isomers) was “Dose-dependent effect”; that for `COC(=O)[C@H]1C2CCC(C[C@H]1c1cccc(-c3nccs3)c1)O2` (mixture of isomers) was “Dose-dependent effect”; that for `COC(=O)C1=C(c2cc3ccccc3o2)CC2CCC1O2` (racemic) was “Dose-dependent effect”.

As to `COC(=O)C1=C(c2cc3ccccc3s2)CC2CCC1O2` (racemic), the inhibition entry is “Dose-dependent effect”. Regarding `COC(=O)C1=C(c2ccc(-c3ccccc3)n2C)CC2CCC1O2` (racemic), the inhibition result was “Dose-dependent effect”. On to `COC(=O)C1=C(c2ccc(-c3ccccc3)o2)C[C@@H]2CC[C@H]1O2` (racemic), for which the inhibition result is “Dose-dependent effect”.

As for `COC(=O)C1=C(c2ccc(-c3ccccc3)s2)CC2CCC1O2` (racemic), the inhibition result is “Dose-dependent effect”.

Regarding `COC(=O)C1=C(c2cccc(-c3cccn3C)c2)CC2CCC1O2` (racemic), the inhibition entry was “Dose-dependent effect”. On the same count and under the same terms, the value for `COC(=O)C1=C(c2ccco2)C[C@@H]2CC[C@H]1O2` (racemic) was “Dose-dependent effect”; that for `COC(=O)C1=C(c2cccs2)C[C@@H]2CC[C@H]1O2` (racemic) was “Dose-dependent effect”; that for `O=C1C2=C(CC3CCC2O3)c2cc3ccccc3n21` (racemic) was “Dose-dependent effect”.
